Assays:
[1] = biological target: Cyclin-dependent kinase 2 (Homo sapiens, UniProt P24941); assay: Inhibition of CDK2
[2] = Inhibition of PKA
[3] = biological target: T1, RAC-alpha serine/threonine-protein kinase (Homo sapiens, UniProt P31749); assay: Inhibition of AKT1
[4] = biological target: T1, RAC-alpha serine/threonine-protein kinase; assay: Inhibition of AKT1-mediated PRAS40 phosphorylation in human U87MG cells after 1 hr in presence of 5% FBS by ELISA assay; type: cell-based, U-87MG ATCC
Procedure, shortened: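 U87MG cells kept in medium with 5% FBS; inhibitor added as threefold serial dilutions, 1 h incubation at 37 °C, then phospho-PRAS40 measured. Values are means ± SD, n ≥ 3.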

[5] = Clearance in rat; type: ADME, organism-based; conditions: in vivo
[6] = Metabolic stability in human liver microsomes assessed as compound turnover; type: ADME, Microsome; conditions: read-out: Activity
Liver microsomes = assay: Metabolic stability in rat liver microsome; type: ADME

T1 sequence (P31749 whole entry): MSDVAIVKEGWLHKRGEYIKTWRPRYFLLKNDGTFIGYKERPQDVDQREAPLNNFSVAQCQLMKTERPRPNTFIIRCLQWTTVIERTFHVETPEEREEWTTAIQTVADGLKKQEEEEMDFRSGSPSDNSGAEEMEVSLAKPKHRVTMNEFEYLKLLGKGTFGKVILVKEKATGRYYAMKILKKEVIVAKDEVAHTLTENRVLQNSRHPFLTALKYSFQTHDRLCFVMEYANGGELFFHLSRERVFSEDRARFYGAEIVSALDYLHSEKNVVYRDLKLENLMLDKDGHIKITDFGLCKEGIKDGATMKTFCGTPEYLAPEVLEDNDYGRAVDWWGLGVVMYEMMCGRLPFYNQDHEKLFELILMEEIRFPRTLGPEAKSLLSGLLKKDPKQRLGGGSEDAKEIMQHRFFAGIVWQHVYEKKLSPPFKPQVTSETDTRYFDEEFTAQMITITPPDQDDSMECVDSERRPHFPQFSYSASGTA

IC50 [1] [µM]	IC50 [2] [nM]	IC50 [3] [nM]	IC50 [4] [nM]	clearance [5] [mL/min/kg]	metabolised [6] [%]	Stability (Liver microsomes) [%]	SMILES
> 25	50	40	–	–	–	–	O=C(NC(c1ccc(Cl)c(Cl)c1)C1CCNCC1)c1ccc2cnccc2c1 (racemic)
0.36	10	7	–	–	–	–	CN1CC([C@@H](NC(=O)c2ccc3cnccc3c2)c2ccc(Cl)c(Cl)c2)C1
0.19	170	20	300	–	–	–	N[C@H](CNc1nnc(-c2ccc3c(c2)CC(=O)N3)s1)Cc1ccc(C(F)(F)F)cc1
> 25	130	190	–	–	–	–	O=C(NC(c1ccc(Cl)cc1)C1CCNCC1)c1ccc2cnccc2c1 (racemic)
9.8	30	110	–	–	–	–	O=C(N[C@H](c1ccc(Cl)c(Cl)c1)C1CNC1)c1ccc2cnccc2c1
> 25	90	20	390	58.3	10	15.9	O=C(NC(c1ccc(Cl)c(Cl)c1)C1CCNCC1)c1ccc2cnc(F)cc2c1 (racemic)
21	–	20	–	–	–	–	O=C(NC(c1ccc(Cl)c(Cl)c1)C1CCCNC1)c1ccc2cnccc2c1 (stereo not drawn)
–	13700	460	–	–	–	–	O=C(NC(c1ccc(Cl)c(Cl)c1)C1CCNCC1)c1ccc2[nH]c(=O)oc2c1 (racemic)
> 25	> 25000	5800	–	–	–	–	O=C(NC(c1ccc(Cl)c(Cl)c1)C1CCCCC1)c1ccc2cnccc2c1 (racemic)
> 25	3410	12700	–	–	–	–	O=C(NC(c1cncnc1)c1ccc(Cl)c(Cl)c1)c1ccc2cnccc2c1 (racemic)
> 25	220	200	–	–	–	–	O=C(NC(c1ccc(Cl)c(-c2ccccc2)c1)C1CCNCC1)c1ccc2cnccc2c1 (racemic)
–	290	250	–	–	–	–	O=C(NC(c1ccc(Cl)c(Cl)c1)C1CCNCC1)c1ccc2[nH]ncc2c1 (racemic)
> 25	230	140	–	–	–	–	O=C(NC(c1cnc(Cl)c(Cl)c1)C1CCNCC1)c1ccc2cnccc2c1 (racemic)
19.7	250	850	–	–	–	–	O=C(NC(c1ccccc1)C1CCNCC1)c1ccc2cnccc2c1 (racemic)
–	850	330	–	–	–	–	O=C(NC(c1ccc(Cl)c(Cl)c1)C1CCNCC1)c1ccc2cnncc2c1 (single isomer, unassigned)
> 25	100	120	–	–	–	–	O=C(NC(c1cccc(Cl)c1Cl)C1CCNCC1)c1ccc2cnccc2c1 (racemic)
> 25	10	30	–	–	–	–	O=C(NC(c1ccc(Cl)c(Cl)c1)C1CCNC1)c1ccc2cnccc2c1 (mixture of isomers)
> 25	980	2300	–	–	–	–	O=C(N[C@@H](c1ccc(Cl)c(Cl)c1)C1CCN(Cc2ccc(C(F)(F)F)cc2)CC1)c1ccc2cnccc2c1

IC50 [1] [µM]	IC50 [2] [nM]	IC50 [3] [nM]	IC50 [4] [nM]	clearance [5] [mL/min/kg]	metabolised [6] [%]	Stability (Liver microsomes) [%]	SMILES
> 25	130	1510	–	–	–	–	COc1ccc(C(NC(=O)c2ccc3cnccc3c2)C2CCNCC2)cc1F (racemic)
> 25	2010	2140	–	–	–	–	CC(C)CN1CCC([C@@H](NC(=O)c2ccc3cnccc3c2)c2ccc(Cl)c(Cl)c2)CC1
> 25	1560	3380	–	–	–	–	N[C@H](CNC(=O)c1ccc2cnccc2c1)Cc1ccc(C(F)(F)F)cc1
0.05	6	–	–	–	–	–	N[C@H](CNc1nnc(-c2ccc3cnccc3c2)s1)Cc1ccc(C(F)(F)F)cc1
> 25	160	80	–	–	–	–	N#Cc1cc(C(NC(=O)c2ccc3cnccc3c2)C2CCNCC2)ccc1Cl (racemic)
> 25	–	40	–	–	–	–	O=C(NC(c1ccc(Cl)c(F)c1)C1CCNCC1)c1ccc2cnccc2c1 (racemic)
–	–	140	–	–	–	–	O=C(NC(c1ccc(Cl)c(Cl)c1)C1CCNCC1)c1ccc2cnc(Cl)cc2c1 (racemic)
> 25	160	2680	–	–	–	–	O=C(NC(c1ccc(F)c(F)c1)C1CCNCC1)c1ccc2cnccc2c1 (racemic)
> 25	390	240	–	–	–	–	O=C(N[C@@H](c1ccc(Cl)c(Cl)c1)C1CCN(Cc2ccccc2)CC1)c1ccc2cnccc2c1
> 25	> 25000	20400	–	–	–	–	O=C(NC(c1ccncc1)c1ccc(Cl)c(Cl)c1)c1ccc2cnccc2c1 (racemic)
> 25	1070	1570	–	–	–	–	O=C(NC(c1nccs1)C1CCNCC1)c1ccc2cnccc2c1 (racemic)
–	670	6850	–	–	–	–	COc1ccc(-c2cc3cnccc3cc2C(=O)NC(c2ccc(Cl)c(Cl)c2)C2CCNCC2)cc1 (racemic)
–	1150	350	–	–	–	–	O=C1Cc2cc(C(=O)NC(c3ccc(Cl)c(Cl)c3)C3CCNCC3)ccc2N1 (racemic)
> 25	260	400	–	–	–	–	O=C(NC(c1ccc2ccccc2c1)C1CCNCC1)c1ccc2cnccc2c1 (racemic)
0.69	10	7	240	173	10.9	33.4	O=C(N[C@@H](c1ccc(Cl)c(Cl)c1)C1CNC1)c1ccc2cnccc2c1
–	30	39	–	–	–	–	COc1cc2cnccc2cc1C(=O)NC(c1ccc(Cl)c(Cl)c1)C1CCNCC1 (racemic)
> 25	30	70	–	–	–	–	O=C(NC(c1cccc(Cl)c1)C1CCNCC1)c1ccc2cnccc2c1 (racemic)

Reference: ChEMBL document CHEMBL1821694, “Design and synthesis of novel amide AKT1 inhibitors with selectivity over CDK2” (Bioorg Med Chem Lett, 2011)
